The structures appear in SMILES notation. The source made the active and inactive calls. No cut-off for these calls is given here.

These results are taken from ChEMBL document CHEMBL3272014, “Synthesis and biological inactivity of some 4alpha,6-cyclo steroids” (1976).

The species named for test [1] is Rattus norvegicus. Briefly: Antiandrogenicity in male rat assessed as inhibition of increase in seminal vesicle weight using 1.2 mg testosterone at 10 mg. The format is functional.
For test [2], the species on record is Rattus norvegicus. Briefly: Antiandrogenicity in male rat assessed as inhibition of increase in levator ani weight using 1.2 mg testosterone at 10 mg. Format: functional.
The species entered for test [3] is Rattus norvegicus. Briefly: Antiandrogenicity in male rat assessed as inhibition of increase in ventral prostate weight using 1.2 mg testosterone at 10 mg. The format is functional, Prostate gland.
Test [4] is filed under the species Rattus norvegicus. As to the kind of experiment: Androgenicity in male rat at 10 mg. Format: functional, organism-based.
The species named for test [5] is Oryctolagus cuniculus. As to the kind of experiment: Antiprogestational activity in rabbit at 0.4 mg by anti-clauberg assay. The format is functional, organism-based. The method in brief:
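Rabbit anti-Clauberg (antiprogestational) assay: test steroid given at 20.0 mg against a progesterone challenge of 0.4 mg. Run by Mason Research Institute for the NIH Contraceptive Development Branch.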

The species named for test [6] is Rattus norvegicus. As to the kind of experiment: Antiandrogenicity in male rat assessed as inhibition of increase in seminal vesicle weight using 2.4 mg testosterone at 10 mg. The format is functional.
The species entered for test [7] is Rattus norvegicus. Briefly: Antiandrogenicity in male rat assessed as inhibition of increase in levator ani weight using 2.4 mg testosterone at 10 mg. Format: functional.
For test [8], the species on record is Rattus norvegicus. As to the kind of experiment: Antiandrogenicity in male rat assessed as inhibition of increase in ventral prostate weight using 2.4 mg testosterone at 10 mg. The format is functional, Prostate gland.
For test [9], the species on record is Rattus norvegicus. As to the kind of experiment: Androgenicity in male rat at 0.1 to 10 mg. The format is functional, organism-based.
For test [10], the species on record is Oryctolagus cuniculus. As to the kind of experiment: Progestational activity in rabbit at 0.1 to 10 mg by clauberg assay. Format: functional, organism-based. The method, boiled down: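 Clauberg assay in rabbits: progestational response scored after test steroid at dose levels of 0.1, 1.0 and 10.0 mg.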

As to `C[C@]12CC[C@@H]3[C@H]4CCC(=O)[C@H]5C(C[C@H]3[C@@H]1CCC2=O)[C@@H]45` (stereo partly drawn), the “inhibition (INH)” value in the test filed under Rattus norvegicus [1], in the test filed under Rattus norvegicus [2] and in the test filed under Rattus norvegicus [3] was under 20% each time. For the same molecule, the result in the test listed under Rattus norvegicus [4] was Active.

In the case of `CC(=O)[C@H]1CC[C@H]2[C@@H]3CCC4=CC(=O)CC[C@]4(C)[C@H]3CC[C@]12C`, the result in the test listed under Oryctolagus cuniculus [5] was inactive.

Take `CC(=O)O[C@H]1CC[C@H]2[C@@H]3CC4[C@@H]5[C@H]4C(=O)CC[C@]5(C)[C@H]3CC[C@]12C` (stereo partly drawn): the “inhibition (INH)” value in the test listed under Rattus norvegicus [1], in the test filed under Rattus norvegicus [6], in the test filed under Rattus norvegicus [7], in the test filed under Rattus norvegicus [2], in the test listed under Rattus norvegicus [3] and in the test filed under Rattus norvegicus [8] was under 20% throughout. Further, the outcome in the test listed under Rattus norvegicus [9] was Active.

Take `CC(=O)[C@H]1CC[C@H]2[C@@H]3CC4[C@@H]5[C@H]4C(=O)CC[C@]5(C)[C@H]3CC[C@]12C` (stereo partly drawn): the outcome in the test listed under Oryctolagus cuniculus [10] was inactive.
